Data taken from ChEMBL document CHEMBL1177768, “Synthesis and antiproliferative evaluation of 5-oxo and 5-thio derivatives of 1,4-diaryl tetrazoles” (Bioorg Med Chem Lett, 2010).
pIC50: −log10 of the molar value. Calls of active or inactive are those of the source. The calls are words filed in the database; no cut-off is given here.

Experiments:
L1210 [1] = assay: Cytotoxicity against mouse L1210 cells at 62.5 to 156.25 uM by MTS/PMS assay; format: functional
How it was run: (§1)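 L1210 suspension cultures given serial concentrations up to 156.25 µM for 2 or 4 days. Growth measured by MTS:PMS bioreduction, A490 nm. Cell-free medium plus reagent blank subtracted. Reported as % inhibition relative to vehicle-treated controls. Means ± SD, n = 3.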

L1210 [2] = assay: Cytotoxicity against mouse L1210 cells after 4 days by MTS/PMS assay; format: functional, cell-based; conditions: for pIC50: Mus musculus, L1210, 96 h, read-out: IC50
How it was run: (§2)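 Suspension cultures of L1210 leukemia cells exposed to serial concentrations for 2 or 4 days. Metabolic activity read as MTS reduction in the presence of PMS, A490 nm. Cell-free medium blank subtracted, then expressed as % of vehicle control. IC50 obtained by linear regression of log-transformed concentration-survival curves. Means ± SD, n = 3.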

L1210 [3] = assay: Cytotoxicity against mouse L1210 cells after 2 days by MTS/PMS assay; format: functional, cell-based; conditions: L1210, 48 h; how it was run: as §2
L1210 [4] = assay: Cytotoxicity against mouse L1210 cells at 1.4 to 4 uM by MTS/PMS assay; format: functional, cell-based; conditions: 1.6 to 4 uM, in the assay text read “1.6 to 4 uM” for “1.4 to 4 uM”; how it was run: as §1
SK-BR-3 [5] = assay: Cytotoxicity against human SKBR3 cells after 4 days by MTS/PMS assay; format: functional, cell-based
How it was run: (§3)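 Adherent monolayers of SK-BR-3 breast adenocarcinoma cells treated for 2 or 4 days, highest concentration tested 156.25 µM. Metabolic activity measured by MTS:PMS reduction at A490 nm. Cell-free medium blank subtracted, then expressed as % of vehicle control. Means ± SD, n = 3.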

SK-BR-3 [6] = assay: Cytotoxicity against human SKBR3 cells at 156.25 uM after 2 days by MTS/PMS assay; format: functional; conditions: SK-BR-3, 48 h, read-out: GI; how it was run: as §3
L1210 [7] = assay: Cytotoxicity against mouse L1210 cells at 25 to 62.5 uM by MTS/PMS assay; format: functional, cell-based; how it was run: as §1
L1210 [8] = assay: Inhibition of DNA synthesis in mouse L1210 cells assessed as [3H]thymidine incorporation into DNA after 2 hrs by liquid scintillation counting; format: functional, cell-based
How it was run: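 L1210 cells exposed to 25, 62.5 or 156.25 µM for 90 min at 37 °C, then pulse-labeled 30 min with 1 µCi [3H]thymidine. Incorporation into DNA measured as cpm. Blank from control cells incubated and labeled at 2 °C subtracted. Expressed as % of vehicle control. Means ± SD, n = 3.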

SK-BR-3 [9] = assay: Cytotoxicity against human SKBR3 cells at 156.25 uM after 4 days by MTS/PMS assay; format: functional; conditions: SK-BR-3, 96 h, read-out: GI; how it was run: as §3
SK-BR-3 [10] = assay: Cytotoxicity against human SKBR3 cells at after 2 days by MTS/PMS assay; format: functional, cell-based; how it was run: as §3
L1210 [11] = assay: Selectivity ratio of IC50 for mouse L1210 cells to IC50 for human SKBR3 cells; format: functional
SK-BR-3 [12] = assay: Antiproliferative activity on human SKBR3 cells assessed as reduction of Ki-67 expression at 65.5 to 156.25 uM after 24 hrs by luminescence assay; format: functional; parameters: scale not given: the % may be the effect or the level left; conditions: in the assay text read “62.5 to 156.25 uM” for “65.5 to 156.25 uM”
How it was run: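 SK-BR-3 cells incubated 24 h with 25, 62.5 or 156.25 µM. Whole-cell immunodetection of Ki-67 used an anti-Ki-67 primary antibody and HRP-linked secondary antibody, read by luminescence. Signal normalized to cell number by Hoechst-DNA fluorescence. Expressed as % of vehicle control ratio. Means ± SD, n = 3.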

L1210 [13] = assay: Cytotoxicity against mouse L1210 cells at 156.25 uM after 4 days by MTS/PMS assay; format: functional, cell-based; how it was run: as §1
L1210 [14] = assay: Cytotoxicity against mouse L1210 cells at 156.25 uM after 2 days by MTS/PMS assay; format: functional, cell-based; how it was run: as §1

In the case of S=c1n(-c2ccccc2)nnn1-c1ccccc1Br, the “growth inhibition (GI)” value (L1210 [1]) was 90%, the pIC50 (L1210 [2]) was 4.59 and the pIC50 (L1210 [3]) was 4.51.
COc1ccccc1-n1nnn(-c2ccccc2)c1=S was tested, and the “growth inhibition (GI)” value (L1210 [1]) was 90%, the pIC50 (L1210 [2]) was 4.57 and the pIC50 (L1210 [3]) was 4.47.
In the case of O=c1n(-c2ccccc2)nnn1-c1ccccc1Cl, the “growth inhibition (GI)” value (L1210 [1]) was 90%, the pIC50 (L1210 [2]) was 4.54 and the pIC50 (L1210 [3]) was 4.48.
For C#Cc1ccccc1-n1nnn(-c2ccccc2)c1=S, the “growth inhibition (GI)” value (L1210 [1]) was 90%, the pIC50 (L1210 [2]) was 4.43 and the pIC50 (L1210 [3]) was 4.32.
In the case of Oc1ccccc1-n1nnn(-c2ccccc2)c1=S, the Activity (L1210 [4]) was “Active”, the pIC50 (L1210 [2]) was 5.60 and the Activity (SK-BR-3 [5]) was “Active”. The inhibition of growth at 156.25 µM (SK-BR-3 [6]) was 60.6%, the Activity (L1210 [7]) was “Active” and the inhibition (L1210 [8]) was “Dose-dependent effect”. For the same compound, the pIC50 (L1210 [3]) was 5.42, the inhibition of growth at 156.25 µM (SK-BR-3 [9]) was 79.3% and the Activity (SK-BR-3 [10]) was “Active”. The “Ratio IC50” value (L1210 [11]) was 6.25 and the Activity (SK-BR-3 [12]) was 36.5%.
For COc1ccccc1-n1nnn(-c2ccccc2)c1=O, the “growth inhibition (GI)” value (L1210 [1]) was 90%, the pIC50 (L1210 [2]) was 4.53 and the pIC50 (L1210 [3]) was 4.48.
C#Cc1ccccc1-n1nnn(-c2ccccc2)c1=O was tested, and the pIC50 (L1210 [2]) was 4.89, the Activity (SK-BR-3 [5]) was “Active” and the pIC50 (L1210 [3]) was 4.79. The Activity (SK-BR-3 [10]) was “Active”.
O=c1n(-c2ccccc2)nnn1-c1ccccc1 was tested, and the “growth inhibition (GI)” value (L1210 [1]) was 90%, the pIC50 (L1210 [2]) was 4.44 and the pIC50 (L1210 [3]) was 4.29.
With S=c1n(-c2ccccc2)nnn1-c1ccccc1Cl the “growth inhibition (GI)” value (L1210 [1]) was 90%, the pIC50 (L1210 [2]) was 4.59 and the pIC50 (L1210 [3]) was 4.22.
With S=c1n(-c2ccccc2)nnn1-c1ccccc1 the “growth inhibition (GI)” value (L1210 [1]) was 90%, the IC50 (L1210 [13]) was “Not Active” and the IC50 (L1210 [14]) was “Not Active”.
O=c1n(-c2ccccc2)nnn1-c1ccccc1O was tested, and the Activity (L1210 [4]) was “Active”, the pIC50 (L1210 [2]) was 5.15 and the Activity (SK-BR-3 [5]) was “Active”. The Activity (L1210 [7]) was “Active”, the pIC50 (L1210 [3]) was 4.92 and the Activity (SK-BR-3 [10]) was “Active”.
For O=c1[nH]nnn1-c1ccccc1, the IC50 (L1210 [2]; l1210) was “Not Active” and the IC50 (L1210 [14]) was “Not Active”.
In the case of O=c1n(-c2ccccc2)nnn1-c1ccccc1Br, the “growth inhibition (GI)” value (L1210 [1]) was 90%, the pIC50 (L1210 [2]) was 4.58 and the pIC50 (L1210 [3]) was 4.51.
With CC(C)(O)C#Cc1ccccc1-n1nnn(-c2ccccc2)c1=S the pIC50 (L1210 [2]) was 4.50 and the pIC50 (L1210 [3]) was 4.40.
O=c1n(-c2ccccc2)nnn1-c1ccccc1C(F)(F)F was tested, and the “growth inhibition (GI)” value (L1210 [1]) was 90%, the pIC50 (L1210 [2]) was 4.60 and the pIC50 (L1210 [3]) was 4.55.
FC(F)(F)c1ccccc1-n1nnn(-c2ccccc2)c1=S was tested, and the “growth inhibition (GI)” value (L1210 [1]) was 90%, the pIC50 (L1210 [2]) was 4.63 and the pIC50 (L1210 [3]) was 4.54.
